Results as given in ChEMBL document CHEMBL4715736, “Identification of anticancer agents based on the thieno[2,3-b]pyridine and 1H-pyrazole molecular scaffolds” (2016).

Assays:
Format in all cases: functional
MOLT-4 = test: Growth inhibition of human MOLT-4 cells incubated for 48 hrs by sulforhodamine B assay; conditions: for CC50: read-out: LC50 (the source's name)
How it was run: (§1)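 NCI60 panel at the NCI Developmental Therapeutics Program. Only compounds active in the 10 µM screen went to dose-response testing. GI50, the concentration giving 50% of maximal inhibition of proliferation, and TGI, the concentration giving total growth inhibition, were derived from the dose-response curves.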

HCC 2998 [1] = test: Growth inhibition of human HCC 2998 cells assessed as cell growth at 100 uM incubated for 48 hrs by sulforhodamine B assay relative to control; conditions: read-out: Activity
How it was run: (§2)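 NCI Developmental Therapeutics Program NCI60 panel. Compounds that were active in the 10 µM one-dose screen went on to dose–response testing. Growth at each concentration is expressed relative to untreated control (100%). GI50 (concentration giving 50% of maximal inhibition of proliferation) and TGI (concentration giving total growth inhibition) were derived from the curves.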

UACC-257 [2] = test: Growth inhibition of human UACC-257 cells assessed as cell growth at 100 uM incubated for 48 hrs by sulforhodamine B assay relative to control; conditions: read-out: Activity
RPMI-8226 = test: Growth inhibition of human RPMI-8226 cells assessed as cell growth at 0.1 uM incubated for 48 hrs by sulforhodamine B assay relative to control; conditions: read-out: Activity
Malme-3M = test: Growth inhibition of human Malme-3M cells assessed as cell growth at 0.1 uM incubated for 48 hrs by sulforhodamine B assay relative to control; conditions: read-out: Activity
MDA-MB-231 [3] = test: Growth inhibition of human MDA-MB-231 cells incubated for 48 hrs by sulforhodamine B assay; conditions: for CC50: read-out: LC50 (the source's name); how it was run: as §1
MDA-MB-468 = test: Growth inhibition of human MDA-MB-468 cells assessed as cell growth at 0.01 uM incubated for 48 hrs by sulforhodamine B assay relative to control; conditions: read-out: Activity
MCF7 [4] = test: Growth inhibition of human MCF7 cells assessed as cell growth at 1 uM incubated for 48 hrs by sulforhodamine B assay relative to control; conditions: read-out: Activity
MCF7 [5] = test: Growth inhibition of human MCF7 cells incubated for 48 hrs by sulforhodamine B assay; conditions: for CC50: read-out: LC50 (the source's name); how it was run: as §1
HCT-15 = test: Growth inhibition of human HCT-15 cells incubated for 48 hrs by sulforhodamine B assay; how it was run: as §1
TK-10 = test: Growth inhibition of human TK-10 cells assessed as cell growth at 0.1 uM incubated for 48 hrs by sulforhodamine B assay relative to control; conditions: read-out: Activity
NCI-H23 [6] = test: Growth inhibition of human NCI-H23 cells assessed as cell growth at 1 uM incubated for 48 hrs by sulforhodamine B assay relative to control; conditions: read-out: Activity
KM12 = test: Growth inhibition of human KM12 cells assessed as cell growth at 0.1 uM incubated for 48 hrs by sulforhodamine B assay relative to control; conditions: read-out: Activity
HCC 2998 [7] = test: Growth inhibition of human HCC 2998 cells incubated for 48 hrs by sulforhodamine B assay; conditions: for CC50: read-out: LC50 (the source's name)
OVCAR-5 [8] = test: Growth inhibition of human OVCAR-5 cells assessed as cell growth at 0.1 uM incubated for 48 hrs by sulforhodamine B assay relative to control; conditions: read-out: Activity
NCI-H23 [9] = test: Growth inhibition of human NCI-H23 cells assessed as cell growth at 100 uM incubated for 48 hrs by sulforhodamine B assay relative to control; conditions: read-out: Activity
A498 [10] = test: Growth inhibition of human A498 cells assessed as cell growth at 100 uM incubated for 48 hrs by sulforhodamine B assay relative to control; conditions: read-out: Activity; how it was run: as §2
CAKI-1 = test: Growth inhibition of human CAKI-1 cells assessed as cell growth at 100 uM incubated for 48 hrs by sulforhodamine B assay relative to control; conditions: read-out: Activity; how it was run: as §2
SNB-75 [11] = test: Growth inhibition of human SNB-75 cells assessed as cell growth at 100 uM incubated for 48 hrs by sulforhodamine B assay relative to control; conditions: read-out: Activity
A549 = test: Growth inhibition of human A549/ATCC cells incubated for 48 hrs by sulforhodamine B assay; conditions: for CC50: read-out: LC50 (the source's name); how it was run: as §2
NCI-H226 = test: Growth inhibition of human NCI-H226 cells incubated for 48 hrs by sulforhodamine B assay; conditions: for CC50: read-out: LC50 (the source's name); how it was run: as §1
A498 [12] = test: Growth inhibition of human A498 cells incubated for 48 hrs by sulforhodamine B assay; conditions: for CC50: read-out: LC50 (the source's name); how it was run: as §2
786-0 = test: Growth inhibition of human 786-0 cells assessed as cell growth at 0.01 uM incubated for 48 hrs by sulforhodamine B assay relative to control; conditions: read-out: Activity; how it was run: as §2
ACHN = test: Growth inhibition of human ACHN cells assessed as cell growth at 1 uM incubated for 48 hrs by sulforhodamine B assay relative to control; conditions: read-out: Activity
OVCAR-5 [13] = test: Growth inhibition of human OVCAR-5 cells assessed as cell growth at 100 uM incubated for 48 hrs by sulforhodamine B assay relative to control; conditions: read-out: Activity
SK-MEL-5 = test: Growth inhibition of human SK-MEL-5 cells assessed as cell growth at 0.1 uM incubated for 48 hrs by sulforhodamine B assay relative to control; conditions: read-out: Activity
MDA-MB-231 [14] = test: Growth inhibition of human MDA-MB-231 cells assessed as cell growth at 100 uM incubated for 48 hrs by sulforhodamine B assay relative to control; conditions: read-out: Activity
Hs-578T = test: Growth inhibition of human Hs-578T cells incubated for 48 hrs by sulforhodamine B assay; conditions: for CC50: read-out: LC50 (the source's name); how it was run: as §1
HOP-62 = test: Growth inhibition of human HOP-62 cells assessed as cell growth at 1 uM incubated for 48 hrs by sulforhodamine B assay relative to control; conditions: read-out: Activity
SR [15] = test: Growth inhibition of human SR cells assessed as cell growth at 0.1 uM incubated for 48 hrs by sulforhodamine B assay relative to control; conditions: read-out: Activity
HOP-92 = test: Growth inhibition of human HOP-92 cells assessed as cell growth at 0.1 uM incubated for 48 hrs by sulforhodamine B assay relative to control; conditions: read-out: Activity
SNB-75 [16] = test: Growth inhibition of human SNB-75 cells incubated for 48 hrs by sulforhodamine B assay
How it was run: (§3)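 NCI DTP 60-line human tumour panel. Dose-response curves were run only for ligands active in the initial 10 µM screen. GI50 (concentration giving 50% of maximal inhibition of proliferation) and TGI (concentration giving total growth inhibition) were derived from these curves.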

UACC-257 [17] = test: Growth inhibition of human UACC-257 cells incubated for 48 hrs by sulforhodamine B assay; how it was run: as §3
SR [18] = test: Growth inhibition of human SR cells assessed as cell growth at 0.01 uM incubated for 48 hrs by sulforhodamine B assay relative to control; conditions: read-out: Activity
SF-295 = test: Growth inhibition of human SF-295 cells assessed as cell growth at 0.01 uM incubated for 48 hrs by sulforhodamine B assay relative to control; conditions: read-out: Activity

Nc1c(C(=O)Nc2ccccc2)sc2nc3c(cc12)CN(Cc1ccccc1)CC3
GI50 (MOLT-4): 31.3 µM
TGI (MOLT-4): > 100 µM
CC50 (MOLT-4): > 100 µM
growth at 100 µM (HCC 2998 [1]): 47%
growth at 100 µM (UACC-257 [2]): 44%
growth at 0.1 µM (RPMI-8226): 99%
growth at 0.1 µM (Malme-3M): 88%
GI50 (MDA-MB-231 [3]): 5.81 µM
TGI (MDA-MB-231 [3]): > 100 µM
CC50 (MDA-MB-231 [3]): > 100 µM
growth at 0.01 µM (MDA-MB-468): 96%
growth at 1 µM (MCF7 [4]): 82%
GI50 (MCF7 [5]): 12.1 µM
TGI (MCF7 [5]): > 100 µM
CC50 (MCF7 [5]): > 100 µM
GI50 (HCT-15): 24.7 µM
LC50 (HCT-15): > 100 µM
TGI (HCT-15): > 100 µM
growth at 0.1 µM (TK-10): 96%
growth at 1 µM (NCI-H23 [6]): 101%
growth at 0.1 µM (KM12): 95%
GI50 (HCC 2998 [7]): 76.1 µM
TGI (HCC 2998 [7]): > 100 µM
CC50 (HCC 2998 [7]): > 100 µM
growth at 0.1 µM (OVCAR-5 [8]): 92%
growth at 100 µM (NCI-H23 [9]): 24%
growth at 100 µM (A498 [10]): 42%
growth at 100 µM (CAKI-1): 36%
growth at 100 µM (SNB-75 [11]): -49%
GI50 (A549): 13.9 µM
TGI (A549): > 100 µM
CC50 (A549): > 100 µM
GI50 (NCI-H226): 4.91 µM
TGI (NCI-H226): > 100 µM
CC50 (NCI-H226): > 100 µM
GI50 (A498 [12]): 1.78 µM
CC50 (A498 [12]): > 100 µM
growth at 0.01 µM (786-0): 96%
growth at 1 µM (ACHN): 87%
growth at 100 µM (OVCAR-5 [13]): 66%
growth at 0.1 µM (SK-MEL-5): 100%
growth at 100 µM (MDA-MB-231 [14]): 16%
GI50 (Hs-578T): 2.07 µM
TGI (Hs-578T): 7.55 µM
CC50 (Hs-578T): > 100 µM
growth at 1 µM (HOP-62): 88%
growth at 0.1 µM (SR [15]): 91%
growth at 0.1 µM (HOP-92): 86%
GI50 (SNB-75 [16]): 1.32 µM
TGI (SNB-75 [16]): 3.5 µM
GI50 (UACC-257 [17]): 52.8 µM
LC50 (concentration killing 50% of cells) (UACC-257 [17]): > 100 µM
TGI (UACC-257 [17]): > 100 µM
growth at 0.01 µM (SR [18]): 98%
growth at 0.01 µM (SF-295): 96%

Cc1cccc(NC(=O)c2sc3nc4c(cc3c2N)C(=O)CCC4)c1
TGI (MOLT-4): > 100 µM
CC50 (MOLT-4): > 100 µM
growth at 100 µM (HCC 2998 [1]): -23%
growth at 100 µM (UACC-257 [2]): -16%
growth at 0.1 µM (RPMI-8226): 94%
growth at 0.1 µM (Malme-3M): 64%
GI50 (MDA-MB-231 [3]): 0.559 µM
TGI (MDA-MB-231 [3]): ≥ 100 µM
CC50 (MDA-MB-231 [3]): > 100 µM
growth at 0.01 µM (MDA-MB-468): 93%
growth at 1 µM (MCF7 [4]): 18%
GI50 (MCF7 [5]): 0.145 µM
TGI (MCF7 [5]): > 100 µM
CC50 (MCF7 [5]): > 100 µM
GI50 (HCT-15): 0.27 µM
LC50 (HCT-15): > 100 µM
TGI (HCT-15): > 100 µM
growth at 0.1 µM (TK-10): 82%
growth at 1 µM (NCI-H23 [6]): 35%
growth at 0.1 µM (KM12): 65%
GI50 (HCC 2998 [7]): 0.383 µM
TGI (HCC 2998 [7]): > 100 µM
CC50 (HCC 2998 [7]): > 100 µM
growth at 0.1 µM (OVCAR-5 [8]): 86%
growth at 100 µM (NCI-H23 [9]): 12%
growth at 100 µM (A498 [10]): -53%
growth at 100 µM (CAKI-1): -22%
growth at 100 µM (SNB-75 [11]): 1%
GI50 (A549): 0.3 µM
TGI (A549): > 100 µM
CC50 (A549): > 100 µM
GI50 (NCI-H226): 1.09 µM
TGI (NCI-H226): > 100 µM
CC50 (NCI-H226): > 100 µM
GI50 (A498 [12]): 0.139 µM
TGI (A498 [12]): 0.701 µM
CC50 (A498 [12]): > 100 µM
growth at 0.01 µM (786-0): 88%
growth at 1 µM (ACHN): 49%
growth at 100 µM (OVCAR-5 [13]): -20%
growth at 0.1 µM (SK-MEL-5): 44%
growth at 100 µM (MDA-MB-231 [14]): 21%
GI50 (Hs-578T): 0.256 µM
TGI (Hs-578T): 40.9 µM
CC50 (Hs-578T): > 100 µM
growth at 1 µM (HOP-62): 30%
growth at 0.1 µM (HOP-92): 69%
GI50 (SNB-75 [16]): 0.23 µM
LC50 (SNB-75 [16]): > 100 µM
TGI (SNB-75 [16]): ≥ 100 µM
GI50 (UACC-257 [17]): ≥ 0.148 µM
LC50 (concentration killing 50% of cells) (UACC-257 [17]): > 100 µM
TGI (UACC-257 [17]): > 100 µM
growth at 0.01 µM (SF-295): 88%
